Key:
[1] = molecular target: Adenosine receptor A2a (Homo sapiens, UniProt P29274); assay: Displacement of [3H]ZM241385 from human adenosine A2A receptor expressed in HEK293 cells by scintillation counting; type: cell-based
[2] = molecular target: T1, Adenosine receptor A1 (Homo sapiens) (UniProt P30542); assay: Displacement of [3H]DPCPX from human adenosine A1 receptor expressed in HEK293 cells at 10 uM by scintillation counting; type: cell-based
T1 sequence (whole entry): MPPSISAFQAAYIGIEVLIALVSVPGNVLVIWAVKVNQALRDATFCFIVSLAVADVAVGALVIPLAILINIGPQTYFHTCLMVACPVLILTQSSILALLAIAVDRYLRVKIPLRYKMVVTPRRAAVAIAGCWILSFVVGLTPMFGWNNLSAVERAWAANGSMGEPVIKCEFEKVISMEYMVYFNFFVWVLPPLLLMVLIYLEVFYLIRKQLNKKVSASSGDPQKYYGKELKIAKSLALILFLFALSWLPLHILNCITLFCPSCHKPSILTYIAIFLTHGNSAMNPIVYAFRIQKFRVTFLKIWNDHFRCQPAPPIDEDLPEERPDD

[3] = molecular target: T2, Adenosine receptor A2b (Homo sapiens, UniProt P29275); assay: Antagonist activity at human recombinant adenosine A2B receptor expressed in CHO cells assessed as inhibition of NECA-stimulated adenylyl cyclase activity; type: functional, cell-based
T2 sequence (P29275 whole entry): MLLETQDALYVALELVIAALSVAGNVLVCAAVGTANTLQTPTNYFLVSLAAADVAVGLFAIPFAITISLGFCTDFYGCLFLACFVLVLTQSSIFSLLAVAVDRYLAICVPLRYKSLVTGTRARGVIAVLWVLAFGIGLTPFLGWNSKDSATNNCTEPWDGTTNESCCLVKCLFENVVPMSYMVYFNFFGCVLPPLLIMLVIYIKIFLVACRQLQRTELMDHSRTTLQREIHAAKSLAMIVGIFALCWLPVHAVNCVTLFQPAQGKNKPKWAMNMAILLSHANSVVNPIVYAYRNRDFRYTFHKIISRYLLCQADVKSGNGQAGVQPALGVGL
In short: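 Membranes from CHO cells stably expressing the hA2B receptor were incubated 20 min with about 150,000 cpm [α-32P]ATP, without EGTA and NaCl. The read-out was antagonist concentration-dependent inhibition of NECA-stimulated adenylyl cyclase. IC50 was calculated with the Hill equation.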

[4] = molecular target: T3, Adenosine receptor A3 (Homo sapiens) (UniProt P0DMS8); assay: Displacement of [I125]I-AB-MECA from human adenosine A3 receptor expressed in CHO cells at 10 uM by scintillation counting; type: cell-based
T3 sequence (whole entry): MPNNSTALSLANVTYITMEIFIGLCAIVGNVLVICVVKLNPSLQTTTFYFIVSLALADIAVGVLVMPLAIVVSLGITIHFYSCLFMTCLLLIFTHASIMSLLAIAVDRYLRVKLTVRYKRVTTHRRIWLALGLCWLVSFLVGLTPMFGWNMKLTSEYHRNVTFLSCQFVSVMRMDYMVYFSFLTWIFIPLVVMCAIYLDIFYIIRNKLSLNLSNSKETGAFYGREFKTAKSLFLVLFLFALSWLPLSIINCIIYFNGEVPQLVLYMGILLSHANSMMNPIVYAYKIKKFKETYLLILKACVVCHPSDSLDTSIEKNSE

[5] = organism: Homo sapiens; assay: Selectivity ratio of Ki for human adenosine A1 receptor to Ki for human adenosine A2A receptor
[6] = molecular target: T4, Adenosine receptor A1 (Homo sapiens, UniProt P30542); assay: Displacement of [3H]DPCPX from human adenosine A1 receptor expressed in HEK293 cells by scintillation counting; type: cell-based
T4 sequence (P30542 whole entry): T1 sequence (whole entry)

[7] = organism: Homo sapiens; assay: Selectivity ratio of Ki for human adenosine A3 receptor to Ki for human adenosine A2A receptor

Chain of Adenosine receptor A2a (P29274 whole entry): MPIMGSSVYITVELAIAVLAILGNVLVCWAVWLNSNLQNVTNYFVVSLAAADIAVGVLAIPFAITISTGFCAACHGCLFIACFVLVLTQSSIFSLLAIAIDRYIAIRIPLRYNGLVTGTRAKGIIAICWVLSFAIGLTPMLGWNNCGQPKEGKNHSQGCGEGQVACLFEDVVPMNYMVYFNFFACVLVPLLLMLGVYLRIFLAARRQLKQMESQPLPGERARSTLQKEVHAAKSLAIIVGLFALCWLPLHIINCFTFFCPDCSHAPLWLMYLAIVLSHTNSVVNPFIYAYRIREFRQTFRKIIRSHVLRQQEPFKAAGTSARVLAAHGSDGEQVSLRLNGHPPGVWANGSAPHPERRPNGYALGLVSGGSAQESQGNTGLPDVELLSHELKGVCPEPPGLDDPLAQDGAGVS

Structure (SMILES) | Ki [1] | Activity [2] | IC50 [3] | Activity [4] | Ratio Ki [5] | Ki [6] | Ratio Ki [7]
O=C(Nc1nc(O)nc2nc(-c3ccco3)nn12)c1ccccc1 | 1750 nM | 34.4% | > 100000 nM | 75.9% |  |  | 
Nc1nc(N2CCNCC2)nc2nc(-c3ccco3)nn12 | 153 nM | 28.6% | > 30000 nM | 29.9% |  |  | 
NCCCCCNc1nc(N)n2nc(-c3ccco3)nc2n1 | 90.1 nM |  | > 10000 nM | 49.9% | 33 | 2950 nM | 
CC(C)(C)C(=O)N1CCN(c2nc(N)n3nc(-c4ccco4)nc3n2)CC1 | 58.4 nM | 38.7% | > 100000 nM | 32.3% |  |  | 
CC(C)(C)OC(=O)NCCOCCOCCNc1nc(N)n2nc(-c3ccco3)nc2n1 | 17.8 nM |  | > 10000 nM | 74% | 89 | 1580 nM | 
Nc1nc(N2CCN(C(=O)C(c3ccccc3)c3ccccc3)CC2)nc2nc(-c3ccco3)nn12 | 92.9 nM |  | > 100000 nM | 40.6% | 80 | 7470 nM | 
CC(C)(C)OC(=O)NCCCCCNc1nc(N)n2nc(-c3ccco3)nc2n1 | 44.7 nM |  | > 10000 nM | 68.6% | 21.5 | 963 nM | 
Nc1nc(N2CCN(Cc3ccc(Br)cc3)CC2)nc2nc(-c3ccco3)nn12 | 27.3 nM |  | > 10000 nM | 49.8% | 3.2 | 86.7 nM | 300
Nc1nc(NC(=O)c2ccccc2)n2nc(-c3ccco3)nc2n1 | 44.1 nM |  | 7060 nM | 67.2% | 40 | 1800 nM | 
NCCNc1nc(NCCN)n2nc(-c3ccco3)nc2n1 | 38200 nM | 10.7% | > 100000 nM | 17.7% | 0.3 |  | 
Nc1nc(N2CCN(Cc3ccc(F)cc3)CC2)nc2nc(-c3ccco3)nn12 | 52.3 nM |  | > 10000 nM | 71.3% | 12.5 | 655 nM | 
CC(C)(C)OC(=O)N1CCN(c2nc(N)n3nc(-c4ccco4)nc3n2)CC1 | 21 nM |  | > 10000 nM | 56.6% | 257 | 5400 nM | 400
Nc1nc(N2CCN(Cc3cccc(Cl)c3)CC2)nc2nc(-c3ccco3)nn12 | 51.8 nM |  | > 30000 nM | 52.7% | 29 | 1510 nM | 200
NCCCNc1nc(N)n2nc(-c3ccco3)nc2n1 | 270 nM | 44.3% | > 30000 nM | 40.5% |  |  | 
O=C(Nc1nc(Oc2ccccc2)nc2nc(-c3ccco3)nn12)c1ccccc1 | 1000 nM | 26.2% | > 10000 nM | 32.3% |  |  | 
Nc1nc(N)n2nc(-c3ccco3)nc2n1 | 160 nM |  | 11100 nM | 36.4% | 9 | 1410 nM | 

Structure (SMILES) | Ki [1] | Activity [2] | IC50 [3] | Activity [4] | Ratio Ki [5] | Ki [6] | Ratio Ki [7]
Nc1nc(N2CCN(C(=O)C(Cl)Cl)CC2)nc2nc(-c3ccco3)nn12 | 282 nM | 34.6% | > 100000 nM | 33.6% |  |  | 
Nc1nc(N2CCN(C(=O)c3cccc4ccccc34)CC2)nc2nc(-c3ccco3)nn12 | 7680 nM | 4.9% | > 100000 nM | 31.1% |  |  | 
CC(C)(C)OC(=O)NCCCNc1nc(N)n2nc(-c3ccco3)nc2n1 | 38.6 nM |  | 20600 nM | 77.3% | 9 | 344 nM | 
Nc1nc(N2CCN(C(=O)Cc3ccccc3)CC2)nc2nc(-c3ccco3)nn12 | 94.8 nM |  | > 100000 nM | 64.5% | 37 | 3510 nM | 
COC(=O)CCC(=O)N1CCN(c2nc(N)n3nc(-c4ccco4)nc3n2)CC1 | 66.2 nM | 19.4% | > 100000 nM | 37.2% |  |  | 
CC(C)(C)OC(=O)NCC1CCC(CNc2nc(N)n3nc(-c4ccco4)nc3n2)CC1 (centres undefined) | 69.7 nM |  | 7140 nM | 75.5% | 56 | 3890 nM | 
Nc1nc(N2CCN(C(=O)c3ccc([N+](=O)[O-])cc3)CC2)nc2nc(-c3ccco3)nn12 | 212 nM | 35.5% | > 100000 nM | 50.9% |  |  | 40
Nc1nc(N2CCN(C(=O)c3ccccc3)CC2)nc2nc(-c3ccco3)nn12 | 348 nM | 27.7% | > 100000 nM | 22.6% |  |  | 
CC(C)(C)CC(=O)N1CCN(c2nc(N)n3nc(-c4ccco4)nc3n2)CC1 | 11.1 nM | 53.1% | > 100000 nM | 41.9% | 900 |  | > 900
Nc1nc(N2CCN(Cc3ccc(Cl)cc3)CC2)nc2nc(-c3ccco3)nn12 | 102 nM |  | > 30000 nM | 66.8% | 2.1 | 220 nM | 
NCCNc1nc(N)n2nc(-c3ccco3)nc2n1 | 567 nM | 35.8% | > 100000 nM | 30.8% |  |  | 
CCCCC(=O)N1CCN(c2nc(N)n3nc(-c4ccco4)nc3n2)CC1 | 124 nM | 10.8% | > 100000 nM | 56.2% |  |  | 
Nc1nc(O)nc2nc(-c3ccco3)nn12 | 201 nM |  | > 10000 nM | 43.9% | 15.5 | 3110 nM | 50
Nc1nc(N2CCCC2)nc2nc(-c3ccco3)nn12 | 59.1 nM |  | > 30000 nM | 75% | 33 | 1940 nM | 
Nc1nc(N2CCN(Cc3ccccc3)CC2)nc2nc(-c3ccco3)nn12 | 20.6 nM |  | > 30000 nM | 71.9% | 47.5 | 978 nM | 
